Results published in ChEMBL document CHEMBL1949631, “Novel 3-phenylpiperidine-4-carboxamides as highly potent and orally long-acting neurokinin-1 receptor antagonists with reduced CYP3A induction” (Bioorg Med Chem, 2012).

What was measured:
Substance-P receptor = Substance-P receptor (Homo sapiens, UniProt P25103); assay: Displacement of [125I]BH-SP from tachykinin NK1 receptor in human IM9 cells after 30 mins by scintillation counting; format: cell-based, IM-9
Outline: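 Receptor membranes from human IM-9 lymphoblasts (grown 3 days, homogenised, spun 40,000 g) in 50 mM Tris-HCl pH 7.4 with 0.02% BSA, protease inhibitors and 3 mM MnCl2. Incubated with [125I]BH-SP (final 130 pM) for 30 min at room temperature in 0.2 mL. Nonspecific binding defined with 2×10^-6 M SP. Read by rapid GF/C filtration (PEI-soaked filters), three washes, scintillation counting.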

Cavia porcellus [1] = assay: Inhibition of GR73632-induced increase in locomotor activity in po dosed Hartley guinea pig after 1 hr; format: functional; details: read-out: ID50 (the source's name)
Outline: (§1)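 Male Hartley guinea pigs, 6–8 per group, dosed orally with compound suspended in 0.5% methylcellulose (2 mL/kg), or vehicle, 0.75 h (1 h line) or 23.75 h (24 h line) before intracerebroventricular […] infusion. %inh. comes from locomotor counts corrected for the sham-infused group against the vehicle control. ID50 and 95% CI come from linear regression of the dose–response.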

Cavia porcellus [2] = assay: Inhibition of GR73632-induced increase in locomotor activity in po dosed Hartley guinea pig after 24 hrs; format: functional; details: read-out: ID50 (the source's name); outline: as §1
[3] = (§2) Metabolic stability in human liver microsomes assessed as parent compound remaining at 1 uM after 15 to 30 mins by HPLC analysis; format: ADME, Microsome; details: liver microsomes, read-out: Stability
Outline: (§3)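 Compound at 1 μM incubated with human liver microsomes for 15 and 30 min under standard conditions. Remaining parent compound quantified by HPLC and expressed as μL/mg/min.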

Cavia porcellus [4] = assay: Inhibition of GR73632-induced increase in locomotor activity in Hartley guinea pig at 0.1 mg/kg, iv after 5 mins relative to control; format: functional
Outline: (§4)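 Male Hartley guinea pigs, 6–8 per group. Compound or vehicle in DMA-PEG400 (1:1, v/v), 0.5 mL/kg, given intravenously just before intracerebroventricular infusion of the NK1 agonist […]. %inh. is taken from activity counts relative to vehicle-treated and sham-infused groups. Values are averages of 5–10 independent experiments.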

[5] = AUC (0 to 24 hrs) in rat at 1 mg/kg, po; format: ADME, organism-based; design: time < 24 hr, dose 1 mg/kg, route oral; details: plasma
Outline: (§5)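 Single oral dose of 1 mg/kg. Blood concentration–time curve used to derive AUC, mean residence time and bioavailability.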

[6] = AUC (0 to 24 hrs) in guinea pig at 1 mg/kg, po; format: ADME, organism-based, Cavia porcellus; design: time < 24 hr, dose 1 mg/kg, route oral; details: plasma; outline: as §5
[7] = AUC (0 to 24 hrs) in dog at 1 mg/kg, po; format: ADME, organism-based, Canis lupus familiaris; design: time < 24 hr, dose 1 mg/kg, route oral; details: plasma; outline: as §5
[8] = AUC (0 to 24 hrs) in monkey at 1 mg/kg, po; format: ADME, organism-based, Macaca mulatta; design: time < 24 hr, dose 1 mg/kg, route oral; details: rhesus monkey, plasma; outline: as §5
[9] = Mean residence time in rat at 1 mg/kg, po; format: ADME, organism-based; design: dose 1 mg/kg, route oral; details: in vivo; outline: as §5
[10] = Mean residence time in guinea pig at 1 mg/kg, po; format: ADME, organism-based, Cavia porcellus; design: dose 1 mg/kg, route oral; details: in vivo; outline: as §5
[11] = Mean residence time in dog at 1 mg/kg, po; format: ADME, organism-based, Canis lupus familiaris; design: dose 1 mg/kg, route oral; details: in vivo; outline: as §5
[12] = Mean residence time in monkey at 1 mg/kg, po; format: ADME, organism-based, Macaca mulatta; design: dose 1 mg/kg, route oral; details: rhesus monkey, in vivo; outline: as §5
[13] = Oral bioavailability in rat at 1 mg/kg; format: ADME, organism-based; details: in vivo; outline: as §5
[14] = Oral bioavailability in guinea pig at 1 mg/kg; format: ADME, organism-based, Cavia porcellus; details: in vivo; outline: as §5
[15] = Oral bioavailability in dog at 1 mg/kg; format: ADME, organism-based, Canis lupus familiaris; details: in vivo; outline: as §5
[16] = Oral bioavailability in monkey at 1 mg/kg; format: ADME, organism-based, Macaca mulatta; details: rhesus monkey, in vivo; outline: as §5
[17] = Metabolic stability in rat microsomes; format: ADME, Microsome
[18] = Metabolic stability in guinea pig microsomes; format: ADME, Cavia porcellus, Microsome
[19] = Metabolic stability in dog microsomes; format: ADME, Canis lupus familiaris, Microsome
[20] = Metabolic stability in monkey microsomes; format: ADME, Macaca mulatta, Microsome; details: rhesus monkey
[21] = molecular target: T1, Nuclear receptor subfamily 1 group I member 2 (Homo sapiens, UniProt O75469); assay: Induction of human PXR-mediated CYP3A activity at 10 uM
T1 sequence (O75469 whole entry): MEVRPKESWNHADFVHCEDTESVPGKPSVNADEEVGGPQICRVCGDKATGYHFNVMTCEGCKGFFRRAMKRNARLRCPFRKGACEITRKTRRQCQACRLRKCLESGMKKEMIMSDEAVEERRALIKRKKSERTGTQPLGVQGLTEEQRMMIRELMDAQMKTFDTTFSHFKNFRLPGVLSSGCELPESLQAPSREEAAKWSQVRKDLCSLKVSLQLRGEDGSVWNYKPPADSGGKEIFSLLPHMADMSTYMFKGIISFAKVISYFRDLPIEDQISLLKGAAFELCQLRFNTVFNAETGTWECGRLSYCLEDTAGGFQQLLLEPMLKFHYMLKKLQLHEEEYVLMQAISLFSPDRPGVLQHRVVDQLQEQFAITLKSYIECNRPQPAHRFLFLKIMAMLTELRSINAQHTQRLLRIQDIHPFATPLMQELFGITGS

Cavia porcellus [22] = assay: Inhibition of GR73632-induced increase in locomotor activity in Hartley guinea pig at 0.3 mg/kg, iv after 5 mins relative to control; format: functional; outline: as §4
Liver microsomes = assay: as §2; format: ADME, Microsome; details: microsomes, 1 µM; outline: as §3

Chain of Substance-P receptor (P25103 whole entry): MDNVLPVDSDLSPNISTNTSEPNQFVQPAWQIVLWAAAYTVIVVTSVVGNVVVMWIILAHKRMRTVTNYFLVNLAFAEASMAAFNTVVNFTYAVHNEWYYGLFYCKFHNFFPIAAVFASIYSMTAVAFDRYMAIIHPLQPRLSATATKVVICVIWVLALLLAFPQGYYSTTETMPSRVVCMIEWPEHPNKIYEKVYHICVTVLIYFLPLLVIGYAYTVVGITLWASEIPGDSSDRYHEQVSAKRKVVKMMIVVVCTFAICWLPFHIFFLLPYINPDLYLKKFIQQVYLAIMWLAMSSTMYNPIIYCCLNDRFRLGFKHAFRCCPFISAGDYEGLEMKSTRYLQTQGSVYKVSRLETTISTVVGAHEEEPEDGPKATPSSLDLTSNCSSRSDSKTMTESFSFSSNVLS

Compound | IC50 (Substance-P receptor) | microsomal CLint at 1 µM [3] | inhibition in vivo at 0.3 mg/kg (Cavia porcellus [22]) | other results
CC(=O)N1CCC(C(=O)N2CCC(C(=O)N(C)Cc3cc(C(F)(F)F)cc(C(F)(F)F)c3)=C(c3ccccc3)C2)CC1 | 0.17 nM |  |  | 
Cc1cc(F)ccc1[C@H]1CN(C(=O)C(N)=O)CC[C@@H]1C(=O)N(C)Cc1cc(C(F)(F)F)cc(C(F)(F)F)c1 | 0.02 nM | 30 µL/min/mg |  | ED50 (Cavia porcellus [1]): 0.14 mg/kg; ED50 (Cavia porcellus [2]): 0.72 mg/kg; inhibition in vivo at 0.1 mg/kg (Cavia porcellus [4]): 88.8%
Cc1cc(F)ccc1[C@@H]1CN(C(=O)C(N)=O)CC[C@H]1C(=O)N(C)Cc1cc(C(F)(F)F)cc(C(F)(F)F)c1 | > 100 nM |  |  | 
Cc1cc(F)ccc1[C@H]1CN(C(=O)C(N)=O)CC[C@@H]1C(=O)N(C)[C@@H](C)c1cc(C(F)(F)F)cc(C(F)(F)F)c1 |  | 2 µL/min/mg |  | ED50 (Cavia porcellus [1]): 0.1 mg/kg; ED50 (Cavia porcellus [2]): 0.57 mg/kg; AUC(0-t) at 24 h [5]: 521 ng·h/mL; AUC(0-t) at 24 h [6]: 1080 ng·h/mL; AUC(0-t) at 24 h [7]: 2150 ng·h/mL; AUC(0-t) at 24 h [8]: 1040 ng·h/mL; MRT [9]: 4.5 h; MRT [10]: 7.5 h; MRT [11]: 6.5 h; MRT [12]: 6.4 h; bioavailability [13]: 29%; bioavailability [14]: 83%; bioavailability [15]: 40%; bioavailability [16]: 38%; Stability [17]: 13 µL/min/mg; Stability [18]: 3 µL/min/mg; Stability [19]: 0 µL/min/mg; Stability [20]: 14 µL/min/mg; Activity [21]: 3%; inhibition in vivo at 0.1 mg/kg (Cavia porcellus [4]): 78.9%
Cc1cc(F)ccc1[C@H]1CN(C(=O)C(N)=O)CC[C@@H]1C(=O)N(C)[C@H](C)c1cc(C(F)(F)F)cc(C(F)(F)F)c1 | 0.2 nM | 57 µL/min/mg |  | inhibition in vivo at 0.1 mg/kg (Cavia porcellus [4]): 43.1%
CN(Cc1cc(C(F)(F)F)cc(C(F)(F)F)c1)C(=O)[C@@H]1CCNC[C@H]1c1ccccc1 (racemic) | 2.6 nM |  |  | 
CC(=O)N1CC[C@@H](C(=O)N(C)Cc2cc(C(F)(F)F)cc(C(F)(F)F)c2)[C@H](c2ccccc2)C1 (racemic) | 2.6 nM |  |  | 
CC(=O)N1CC[C@H](C(=O)N(C)Cc2cc(C(F)(F)F)cc(C(F)(F)F)c2)[C@H](c2ccccc2)C1 (racemic) | 3.2 nM |  |  | 
CC(=O)NCC(=O)N1CC[C@@H](C(=O)N(C)Cc2cc(C(F)(F)F)cc(C(F)(F)F)c2)[C@H](c2ccccc2)C1 (racemic) | 12 nM |  |  | 
CC(=O)N1CCC(C(=O)N2CC[C@@H](C(=O)N(C)Cc3cc(C(F)(F)F)cc(C(F)(F)F)c3)[C@H](c3ccccc3)C2)CC1 (racemic) |  |  | 72.1% | 
CC(=O)N1CCC(C(=O)N2CC[C@@H](C(=O)NCc3cc(C(F)(F)F)cc(C(F)(F)F)c3)[C@H](c3ccccc3)C2)CC1 (racemic) | 2.7 nM |  |  | 
CC(=O)N1CCC(C(=O)N2CC[C@H](C(=O)N(C)Cc3cc(C(F)(F)F)cc(C(F)(F)F)c3)[C@@H](c3ccc(C)cc3)C2)CC1 (racemic) | 0.18 nM |  |  | 
CC(=O)N1CCC(C(=O)N2CC[C@H](C(=O)N(C)Cc3cc(C(F)(F)F)cc(C(F)(F)F)c3)[C@@H](c3cccc(C)c3)C2)CC1 (racemic) | 0.14 nM |  |  | 
CC(=O)N1CCC(C(=O)N2CC[C@H](C(=O)N(C)Cc3cc(C(F)(F)F)cc(C(F)(F)F)c3)[C@@H](c3ccccc3C)C2)CC1 (racemic) | 0.032 nM |  | 60.1% | 
CCc1ccccc1[C@H]1CN(C(=O)C2CCN(C(C)=O)CC2)CC[C@@H]1C(=O)N(C)Cc1cc(C(F)(F)F)cc(C(F)(F)F)c1 (racemic) | 0.064 nM |  |  | 
CC(=O)N1CCC(C(=O)N2CC[C@H](C(=O)N(C)Cc3cc(C(F)(F)F)cc(C(F)(F)F)c3)[C@@H](c3ccccc3C(C)C)C2)CC1 (racemic) | 0.21 nM |  |  | 
CC(=O)N1CCC(C(=O)N2CC[C@H](C(=O)N(C)Cc3cc(C(F)(F)F)cc(C(F)(F)F)c3)[C@@H](c3ccc(F)cc3)C2)CC1 (racemic) | 0.052 nM |  | 41.4% | 
CC(=O)N1CCC(C(=O)N2CC[C@H](C(=O)N(C)Cc3cc(C(F)(F)F)cc(C(F)(F)F)c3)[C@@H](c3ccc(F)cc3C)C2)CC1 (racemic) | 0.047 nM | 111 µL/min/mg | 105% | Activity [21]: 2%
CC(=O)NCC(=O)N1CC[C@H](C(=O)N(C)Cc2cc(C(F)(F)F)cc(C(F)(F)F)c2)[C@@H](c2ccc(F)cc2C)C1 (racemic) | 0.043 nM | 59 µL/min/mg | 48.9% | 
CNC(=O)N1CC[C@H](C(=O)N(C)Cc2cc(C(F)(F)F)cc(C(F)(F)F)c2)[C@@H](c2ccc(F)cc2C)C1 (racemic) | 0.048 nM | 199 µL/min/mg | 80% | 
Cc1cc(F)ccc1[C@H]1CN(C(N)=O)CC[C@@H]1C(=O)N(C)Cc1cc(C(F)(F)F)cc(C(F)(F)F)c1 (racemic) | 0.035 nM | 112 µL/min/mg | 80.3% | 
CONC(=O)N1CC[C@H](C(=O)N(C)Cc2cc(C(F)(F)F)cc(C(F)(F)F)c2)[C@@H](c2ccc(F)cc2C)C1 (racemic) | 0.073 nM |  |  | inhibition in vivo at 0.1 mg/kg (Cavia porcellus [4]): -23.9%
CNC(=O)C(=O)N1CC[C@H](C(=O)N(C)Cc2cc(C(F)(F)F)cc(C(F)(F)F)c2)[C@@H](c2ccc(F)cc2C)C1 (racemic) | 0.11 nM | 115 µL/min/mg | 51.5% | 
Cc1cc(F)ccc1[C@H]1CN(C(=O)C(N)=O)CC[C@@H]1C(=O)N(C)Cc1cc(C(F)(F)F)cc(C(F)(F)F)c1 (racemic) | 0.052 nM |  | 86.7% | Stability (Liver microsomes): 40 µL/min/mg
Cc1cc(F)ccc1[C@H]1CN(C(=O)C(=O)NO)CC[C@@H]1C(=O)N(C)Cc1cc(C(F)(F)F)cc(C(F)(F)F)c1 (racemic) | 0.046 nM | 2 µL/min/mg |  | inhibition in vivo at 0.1 mg/kg (Cavia porcellus [4]): -15.5%
CN(Cc1cc(C(F)(F)F)cc(C(F)(F)F)c1)C(=O)[C@H]1CCNC[C@H]1c1ccccc1 (relative stereo) | 5.6 nM |  |  | 
